From paper PMC4876717 (ACS chemical neuroscience, 2015)
pIC50: −log10 of the molar value.

Tests used:
[1] = Lipophilicity, n-octanol/PBS liquid-liquid partition; type: physicochemical; conditions: pH 7.4
Procedure, shortened: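 Radiolabelled test compound (~150,000 cpm) shaken with n-octanol (3.0 g) and 0.1 M sodium phosphate-buffered saline pH 7.40 (3.0 g): vortexed 3 min at room temperature, centrifuged 3500 rpm 5 min. Weighed aliquots of each phase gamma-counted. Remaining organic layer repartitioned until logD values were consistent. LogD = log[(cpm/g octanol)/(cpm/g PBS)]. Triplicate.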

[2] = Whole body biodistribution in mice; type: in vivo, ddY mice; conditions: for Distribution of radioactivity, blood / Distribution of radioactivity, brain / Distribution of radioactivity, heart / Distribution of radioactivity, kidneys / Distribution of radioactivity, liver / Distribution of radioactivity, lungs / Distribution of radioactivity, muscle / Distribution of radioactivity, small intestine / Distribution of radioactivity, spleen / Distribution of radioactivity, testes: mean ± SD, n = 3
Procedure, shortened: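 Male ddY mice (7 weeks, 34–36 g) given tracer in saline (2 MBq, 0.03 nmol/200 μL) via tail vein. Three mice killed at each time point: 1, 5, 15, 30 and 60 min. Blood, brain, heart, lung, liver, spleen, kidneys, small intestine with contents, muscle and testes removed and weighed. Tissues gamma-counted with decay correction. Uptake expressed as %ID/g wet tissue.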

[3] = PET imaging in rats, brain uptake; type: in vivo, Sprague-Dawley rats
Procedure, shortened: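 Male Sprague-Dawley rats (7 weeks, 210–230 g) under isoflurane (5% induction, 1–2% maintenance). Tail-vein catheter used to inject tracer (40–51 MBq, 0.7–1 nmol/200 μL). Scans: 90 min 3D list mode, 350–750 keV, binned 1 min × 4, 2 min × 8, […]. Filtered back-projection. ROIs on whole brain, cerebral cortex and cerebellum. Decay-corrected SUV from injected activity and body weight. n = 3.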

FAAH [4] = biological target: T1, FAAH (Rattus norvegicus, UniProt P97612); assay: PET blocking study with URB597 in rats; type: in vivo, Sprague-Dawley rats; conditions: pretreatment with URB597 3 mg/kg, 30 min iv before injection
T1 sequence (P97612 1-579): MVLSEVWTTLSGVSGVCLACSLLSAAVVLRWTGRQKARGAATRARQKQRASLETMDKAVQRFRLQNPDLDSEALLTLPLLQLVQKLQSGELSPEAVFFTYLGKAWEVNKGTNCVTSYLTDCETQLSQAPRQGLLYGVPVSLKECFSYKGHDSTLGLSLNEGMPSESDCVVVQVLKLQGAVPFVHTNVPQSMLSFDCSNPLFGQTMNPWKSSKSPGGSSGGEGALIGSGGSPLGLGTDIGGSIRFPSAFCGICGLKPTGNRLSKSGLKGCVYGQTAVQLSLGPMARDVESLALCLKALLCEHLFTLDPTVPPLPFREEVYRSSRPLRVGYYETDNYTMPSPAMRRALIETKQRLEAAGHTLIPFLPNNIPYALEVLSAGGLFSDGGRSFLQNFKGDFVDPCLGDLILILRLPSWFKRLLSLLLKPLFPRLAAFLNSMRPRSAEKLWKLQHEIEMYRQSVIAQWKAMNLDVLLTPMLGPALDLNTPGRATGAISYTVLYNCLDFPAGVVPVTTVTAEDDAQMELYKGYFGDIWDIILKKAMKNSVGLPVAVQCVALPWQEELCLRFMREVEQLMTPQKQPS
Procedure, shortened: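 Blocking arm of the rat brain PET, run in male Sprague-Dawley rats under isoflurane. Unlabelled FAAH inhibitor (3.0 mg/kg, in 300 μL saline with 10% ethanol and 5% Tween 80) given 30 min before the tracer (40–51 MBq, 0.7–1 nmol iv). Dynamic 90 min list-mode scan. Regional brain uptake taken as decay-corrected SUV and compared with baseline. Three rats per condition.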

[5] = Radiometabolite analysis in rat plasma and brain homogenate; type: in vivo, Sprague-Dawley rats; conditions: 15 min post-tracer injection
Procedure, shortened: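 Sprague-Dawley rats (n = 3) given tracer iv (82 MBq, 1.1 nmol) and killed at 15 min. Plasma separated (15,000 g, 2 min, 4 °C) and deproteinised with equal volume acetonitrile. Brain homogenised in ice-cold acetonitrile/water 1:1 and centrifuged; supernatant recovery >90%. Supernatants run on radio-HPLC (C18, acetonitrile/0.05 M NH4OAc 2:8, 2 mL/min). Parent fraction = parent peak area/total peak area × 100, decay-corrected.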

PgP/Bcrp = assay: PET imaging in wild-type and PgP/Bcrp knockout mice; type: in vivo
Procedure, shortened: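 Male […] mice, wild-type and Abcb1a/1b−/−Abcg2−/− (17–18 weeks), set up in the scanner as for the rat scans. Tracer (18 MBq, 0.12 nmol/100 μL) injected via tail-vein line. Dynamic 3D list-mode acquisition for 60 min (1 min × 4, 2 min × 8, 5 min × 8). Regional time-activity curves taken as SUV, processed as for rats. Three mice per genotype.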

[6] = Stability of formulated tracer; type: physicochemical; conditions: within 90 min after formulation in saline
[7] = cited from earlier work
FAAH [8] = conditions: read-out: IC50 to FAAH in vitro; cited from earlier work
[9] = tested on: triacylglycerol hydrolase (TGH); conditions: relative to FAAH; cited from earlier work
[10] = tested on: hydrolytic enzyme KIAA1363; conditions: relative to FAAH; cited from earlier work

[11CH3]Oc1ccccc1CCCCCCC(=O)c1ncc(-c2ccccn2)o1 [[^11C]MPPO, 7-(2-[^11C]methoxyphenyl)-1-(5-(pyridin-2-yl)oxazol-2-yl)heptan-1-one]
logD [1]: 3.43 | brain uptake ([2]; mice biodistribution): 0.8 SUV | Distribution of radioactivity, blood ([2]; mice, 1 min after injection): 1.83 ± 0.15 %ID/g | Distribution of radioactivity, brain ([2]; mice, 1 min after injection): 1.87 ± 0.20 %ID/g | Distribution of radioactivity, heart ([2]; mice, 1 min after injection): 6.89 ± 0.60 %ID/g | Distribution of radioactivity, kidneys ([2]; mice, 1 min after injection): 12.64 ± 0.56 %ID/g | Distribution of radioactivity, liver ([2]; mice, 1 min after injection): 9.78 ± 1.10 %ID/g | Distribution of radioactivity, lungs ([2]; mice, 1 min after injection): 17.47 ± 3.88 %ID/g | Distribution of radioactivity, muscle ([2]; mice, 1 min after injection): 1.78 ±0.16 %ID/g | Distribution of radioactivity, small intestine ([2]; mice, 1 min after injection): 3.08 ± 0.29 %ID/g | Distribution of radioactivity, spleen ([2]; mice, 1 min after injection): 2.28 ± 0.50 %ID/g | Distribution of radioactivity, testes ([2]; mice, 1 min after injection): 0.44 ± 0.05 %ID/g | Distribution of radioactivity, blood ([2]; mice, 5 min after injection): 0.75 ± 0.07 %ID/g | Distribution of radioactivity, brain ([2]; mice, 5 min after injection): 2.27 ± 0.16 %ID/g | Distribution of radioactivity, heart ([2]; mice, 5 min after injection): 1.65 ± 0.07 %ID/g | Distribution of radioactivity, kidneys ([2]; mice, 5 min after injection): 17.17 ± 1.67 %ID/g | Distribution of radioactivity, liver ([2]; mice, 5 min after injection): 18.61 ± 2.31 %ID/g | Distribution of radioactivity, lungs ([2]; mice, 5 min after injection): 4.88 ± 0.41 %ID/g | Distribution of radioactivity, muscle ([2]; mice, 5 min after injection): 1.03 ± 0.09 %ID/g | Distribution of radioactivity, small intestine ([2]; mice, 5 min after injection): 7.22 ± 0.89 %ID/g | Distribution of radioactivity, spleen ([2]; mice, 5 min after injection): 1.29 ± 0.22 %ID/g | Distribution of radioactivity, testes ([2]; mice, 5 min after injection): 0.67 ± 0.02 %ID/g | Distribution of radioactivity, blood ([2]; mice, 15 min after injection): 0.38 ± 0.03 %ID/g | Distribution of radioactivity, brain ([2]; mice, 15 min after injection): 1.81 ± 0.09 %ID/g | Distribution of radioactivity, heart ([2]; mice, 15 min after injection): 0.55 ± 0.01 %ID/g | Distribution of radioactivity, kidneys ([2]; mice, 15 min after injection): 13.70 ± 0.69 %ID/g | Distribution of radioactivity, liver ([2]; mice, 15 min after injection): 20.05 ± 1.43 %ID/g | Distribution of radioactivity, lungs ([2]; mice, 15 min after injection): 1.20 ± 0.04 %ID/g | Distribution of radioactivity, muscle ([2]; mice, 15 min after injection): 0.58 ± 0.17 %ID/g | Distribution of radioactivity, small intestine ([2]; mice, 15 min after injection): 18.54 ± 4.00 %ID/g | Distribution of radioactivity, spleen ([2]; mice, 15 min after injection): 0.60 ± 0.03 %ID/g | Distribution of radioactivity, testes ([2]; mice, 15 min after injection): 0.59 ± 0.00 %ID/g | Distribution of radioactivity, blood ([2]; mice, 30 min after injection): 0.34 ± 0.05 %ID/g | Distribution of radioactivity, brain ([2]; mice, 30 min after injection): 1.40 ± 0.15 %ID/g | Distribution of radioactivity, heart ([2]; mice, 30 min after injection): 0.51 ± 0.03 %ID/g | Distribution of radioactivity, kidneys ([2]; mice, 30 min after injection): 9.55 ± 0.65 %ID/g | Distribution of radioactivity, liver ([2]; mice, 30 min after injection): 17.47 ± 1.10 %ID/g | Distribution of radioactivity, lungs ([2]; mice, 30 min after injection): 1.19 ± 0.18 %ID/g | Distribution of radioactivity, muscle ([2]; mice, 30 min after injection): 0.50 ± 0.17 %ID/g | Distribution of radioactivity, spleen ([2]; mice, 30 min after injection): 0.49 ± 0.03 %ID/g | Distribution of radioactivity, testes ([2]; mice, 30 min after injection): 0.48 ± 0.02 %ID/g | Distribution of radioactivity, heart ([2]; mice, 60 min after injection): 0.32 ± 0.03 %ID/g | Distribution of radioactivity, kidneys ([2]; mice, 60 min after injection): 6.20 ± 0.70 %ID/g | Distribution of radioactivity, liver ([2]; mice, 60 min after injection): 13.69 ±0.63 %ID/g | Distribution of radioactivity, lungs ([2]; mice, 60 min after injection): 0.64 ± 0.08 %ID/g | Distribution of radioactivity, muscle ([2]; mice, 60 min after injection): 0.24 ± 0.04 %ID/g | Distribution of radioactivity, small intestine ([2]; mice, 60 min after injection): 13.75 ±3.44 %ID/g | Distribution of radioactivity, spleen ([2]; mice, 60 min after injection): 0.37 ±0.01 %ID/g | Distribution of radioactivity, testes ([2]; mice, 60 min after injection): 0.30 ± 0.03 %ID/g | blood clearance, 1 min/60 min ratio ([2]; mice, blood radioactivity): 6.1 | brain washout, 5 min/60 min ratio ([2]; mice, brain radioactivity): 2.6 | time of peak radioactivity in brain tissues ([3]; rat brain PET, after injection): 1.5 min | highest (peak) radioactivity in cerebellar nuclei ([3]; rat brain PET, baseline): 0.87 SUV | brain washout, 5 min/60 min ratio ([3]; rat whole brain PET): 5.1 | maximum uptake in whole brain ([3]; rat whole brain PET): 0.65 SUV | specificity to FAAH in rat brains (FAAH [4]): modest | metabolism (radioactivity associated with hydrophilic metabolites) ([5]; rat brain homogenates): 75% | metabolism (radioactivity associated with hydrophilic metabolites) ([5]; rat plasma): 90% | peak brain uptake, cerebellum (PgP/Bcrp; PgP/Bcrp KO mice): 1.04 SUV | ratio of KO/WT in AUC, cerebellum (PgP/Bcrp; PgP/Bcrp KO vs wild type mice): 1.2 | ratio of KO/WT in AUC, cerebral cortex (PgP/Bcrp; PgP/Bcrp KO vs wild type mice): 1.2 | substrate for Pgp/Bcrp (PgP/Bcrp; mice, blood-brain barrier): not likely a substrate for Pgp/Bcrp | peak brain uptake, cerebellum (PgP/Bcrp; wild type mice): 0.78 SUV | peak brain uptake, cerebral cortex (PgP/Bcrp; wild type mice): 0.74 SUV | radiolysis after formulation [6]: no radiolysis was observed

O=C(Nc1cccnn1)N1CCC(=Cc2cccc(Oc3ccc(C(F)(F)F)cn3)c2)CC1 [[^11C]PF-04457845]
logD7.4 [7]: 3.48

COc1ccccc1CCCCCCC(=O)c1ncc(-c2ccccn2)o1 [MPPO, 7-(2-methoxyphenyl)-1-(5-(pyridin-2-yl)oxazol-2-yl)heptan-1-one]
pIC50 (FAAH [8]): 8.00 | selectivity over triacylglycerol hydrolase (TGH) [9]: greater than 500 fold | selectivity over hydrolytic enzyme KIAA1363 [10]: > 10^5 fold

O=[11C](NC1CCCCC1)Oc1ccc(O)c(-c2ccccc2)c1 [[^11C]CURB]
logD7.4 [7]: 2.8
